Data set [1] has as its system Rattus norvegicus. Description: Inhibition of TNF-alpha production in rat joint after oral administration at 3 mg/Kg. Type of data set: functional.
Data set [2] concerns Rattus norvegicus. Description: In vivo threshold minimum effective dose for inhibition of rat paw-swelling after oral bid dosing for 14 days. Type of data set: functional.
For data set [3], the system named is Rattus norvegicus. Description: In vivo threshold minimum effective dose for inhibition of bone erosion and cartilage destruction in rat after oral bid dosing for 14 days. Type of data set: functional.
For data set [4], the target named is Mitogen-activated protein kinase 14 (Homo sapiens, UniProt Q16539). Description: Inhibition of human recombinant Mitogen activated protein kinase p38 alpha activity using ATP[gamma-33P] and EGFR 21mer-peptide. Summed up:
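Recombinant human p38α, filter binding format with ATP[γ-33P] and EGFR 21-mer peptide substrate; IC50 in nM, n determinations per compound.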

Data set [5] can be described thus: (§1) Area under concentration-curve (from 0-infinity) for a compound in plasma of rats after oral administration. Type of data set: ADME. On the set-up: time infinity, route oral. The conditions noted are these: rat.
Data set [6] is filed under the species Mus musculus. The experiment in a line: Inhibitory concentration against TNF-alpha production in mouse macrophages. The format is functional.
The test system of data set [7] is Mus musculus. Description: In vivo threshold minimum effective dose for inhibition of LPS-induced TNF-alpha production in mice after oral administration. Type of data set: functional.
Another data set has as its target Cytochrome P450 3A4 (Homo sapiens, UniProt P08684). The experiment in a line: In vitro inhibitory concentration against Cytochrome P450 3A4. The format is ADME.
Data set [8] in a line: as §1. Type of data set: ADME. On the set-up: route oral, time infinity. The note with it: rat.
A short description of data set [9]: Bioavailability of compound in rat plasma after oral administration. The format is ADME, organism-based.

Cytochrome P450 3A4, sequence (P08684 whole entry): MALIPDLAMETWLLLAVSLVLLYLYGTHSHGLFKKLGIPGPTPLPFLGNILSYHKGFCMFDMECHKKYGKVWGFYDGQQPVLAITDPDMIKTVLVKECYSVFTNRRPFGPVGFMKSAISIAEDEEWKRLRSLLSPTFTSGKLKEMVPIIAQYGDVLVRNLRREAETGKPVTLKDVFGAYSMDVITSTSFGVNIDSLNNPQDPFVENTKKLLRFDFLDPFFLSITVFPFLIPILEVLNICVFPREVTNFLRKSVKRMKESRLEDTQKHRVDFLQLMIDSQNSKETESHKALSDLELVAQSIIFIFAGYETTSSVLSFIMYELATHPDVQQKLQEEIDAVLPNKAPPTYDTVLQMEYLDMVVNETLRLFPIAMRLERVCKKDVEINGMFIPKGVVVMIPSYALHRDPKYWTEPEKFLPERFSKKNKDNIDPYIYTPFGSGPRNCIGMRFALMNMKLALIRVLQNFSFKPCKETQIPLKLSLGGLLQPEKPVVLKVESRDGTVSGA
Mitogen-activated protein kinase 14, sequence (Q16539 whole entry): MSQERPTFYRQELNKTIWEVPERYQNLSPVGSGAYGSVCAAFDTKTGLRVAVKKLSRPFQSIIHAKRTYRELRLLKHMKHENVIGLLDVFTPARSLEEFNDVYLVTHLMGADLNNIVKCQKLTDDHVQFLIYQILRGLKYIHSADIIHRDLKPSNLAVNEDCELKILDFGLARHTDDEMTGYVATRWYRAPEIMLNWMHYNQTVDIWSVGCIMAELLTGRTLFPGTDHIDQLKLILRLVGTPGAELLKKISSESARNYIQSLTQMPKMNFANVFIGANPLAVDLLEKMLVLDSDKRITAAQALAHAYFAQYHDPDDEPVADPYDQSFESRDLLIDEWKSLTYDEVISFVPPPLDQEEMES

For the molecule `OCCC#Cc1nc(-c2ccc(F)cc2)c(-c2ccncc2)n1CCCc1ccccc1` [RWJ-67657], the inhibition in vivo at 3 mg/kg in the data set on Rattus norvegicus [1] is < 50%. The TMED50 in the data set with Rattus norvegicus [2] and in the data set with Rattus norvegicus [3] was >30 mg/kg each time.

In the case of `CC(C)S(=O)(=O)n1c(N)nc2ccc(-c3[nH]cnc3-c3ccc(F)cc3)cc21.CS(=O)(=O)O.CS(=O)(=O)O`, the IC50 amounted to 0.0043 µM in [4], 0.0657 µM in the data set listed under Mus musculus [6] and 0.8 µM on Cytochrome P450 3A4. In data set [5], this molecule returned an AUC 0-inf of 1.4 µM·h. The same molecule showed a TMED50 with Mus musculus [7] of 9.6 mg/kg.

For `CC(C)S(=O)(=O)n1c(N)nc2ccc(-c3nc(C4CCNCC4)[nH]c3-c3ccccc3)cc21`, the half-inhibitory concentration (IC50) is 0.0027 µM in data set [4] and 2.89 µM in the data set listed under Mus musculus [6].

Turning to `CN(C)S(=O)(=O)n1c(N)nc2ccc(-c3[nH]c(-c4c(F)cccc4F)nc3-c3ccccc3)cc21.CS(=O)(=O)O.CS(=O)(=O)O`, the IC50 in [4] is 0.0228 µM; in the data set listed under Mus musculus [6] it was 0.0088 µM. The molecule also had an AUC 0-inf in [5] of 9.8 µM·h. Further, the TMED50 in the data set on Mus musculus [7] is 12.5 mg/kg.

Consider `CC(C)S(=O)(=O)n1c(N)nc2ccc(-c3c(-c4ccc(F)cc4)ncn3C3CCNCC3)cc21`, for which the values for the IC50 (in [4]; in the data set listed under Mus musculus [6]) were 0.125 µM and 4.46 µM, respectively.

For `CC(C)S(=O)(=O)n1c(N)nc2ccc(-c3c(-c4ccc(F)cc4)ncn3C)cc21`, the IC50 came to 0.0207 µM in data set [4] and 0.72 µM in the data set filed under Mus musculus [6].

Regarding `CCc1nc(-c2ccc(F)cc2)c(-c2ccc3nc(N)n(S(=O)(=O)C(C)C)c3c2)[nH]1.CS(=O)(=O)O`, the IC50 turned out to be 0.0047 µM in data set [4], 0.0472 µM in the data set filed under Mus musculus [6] and 4.4 µM against Cytochrome P450 3A4. The molecule further had a TMED50 with Mus musculus [7] of 6.5 mg/kg.

For `CC(C)S(=O)(=O)n1c(N)nc2ccc(-c3[nH]cnc3-c3ccccc3)cc21`, the IC50 in data set [4] was found to be 0.0042 µM; in the data set filed under Mus musculus [6] it was 0.0318 µM; at Cytochrome P450 3A4, 1.6 µM. The same molecule registered an AUC 0-inf in data set [5] of 3.7 µM·h. The molecule further returned a TMED50 in the data set with Mus musculus [7] of 19.8 mg/kg.

As for `CC(C)(C)c1nc(-c2ccc(F)cc2F)c(-c2ccc3nc(N)n(S(=O)(=O)C(C)(C)C)c3c2)[nH]1.CS(=O)(=O)O`, the figures for the IC50 (in data set [4]; in the data set filed under Mus musculus [6]) were 0.0048 µM and 0.0016 µM, respectively. The AUC 0-inf in data set [5] was 28.3 µM·h. For the same molecule, in the data set on Rattus norvegicus [1], testing at 3 mg/kg gave an inhibition in vivo of 82%. Besides, the TMED50 is 5.3 mg/kg with Mus musculus [7], 1.5 mg/kg with Rattus norvegicus [2] and 4.2 mg/kg with Rattus norvegicus [3].

As to `CC(C)c1nc(-c2ccc(F)cc2)c(-c2ccc3nc(N)n(S(=O)(=O)C(C)C)c3c2)[nH]1.CS(=O)(=O)O`, the IC50 in data set [4] worked out at 0.0045 µM; in the data set filed under Mus musculus [6], 0.0286 µM; against Cytochrome P450 3A4, 6.1 µM. This molecule gave an AUC 0-inf in [5] of 12.8 µM·h. In the data set on Mus musculus [7], this molecule had a TMED50 of 4.9 mg/kg.

Regarding `CC(C)S(=O)(=O)n1c(N)nc2ccc(-c3nc(-c4c(F)cccc4F)[nH]c3-c3ccccc3)cc21`, the figures for the IC50 (in data set [4]; in the data set listed under Mus musculus [6]; against Cytochrome P450 3A4) were 0.0049 µM, 0.0103 µM and 6.3 µM, respectively. The TMED50 in the data set with Mus musculus [7] came out at 5.2 mg/kg. The same molecule yielded an AUC 0-inf in [8] of 5.4 µM·h.

Consider `COc1nccc(-c2c(-c3ccc(F)cc3)ncn2C2CCNCC2)n1` [SB-242235], for which the TMED50 is 5 mg/kg in the data set on Rattus norvegicus [2] and 7 mg/kg in the data set on Rattus norvegicus [3].

`CC(C)S(=O)(=O)n1c(N)nc2ccc(-c3[nH]c(C(C)(C)C)nc3-c3ccc(F)cc3F)cc21.CS(=O)(=O)O`: the figures for the IC50 (in data set [4]; in the data set listed under Mus musculus [6]) were 0.0044 µM and 0.0062 µM, respectively. In data set [5], this molecule came in with an AUC 0-inf of 14.6 µM·h. Besides, in the data set on Rattus norvegicus [1], the inhibition in vivo at 3 mg/kg is 81%. Moreover, the TMED50 in the data set on Mus musculus [7] was 2.2 mg/kg; in the data set with Rattus norvegicus [2], 1.5 mg/kg; with Rattus norvegicus [3], 8.1 mg/kg.

For `CS(=O)(=O)O.CS(=O)(=O)O.Nc1nc2ccc(-c3[nH]c(-c4c(F)cccc4F)nc3-c3ccccc3)cc2n1S(=O)(=O)C1CCCC1`, the IC50 in [4] was found to be 0.0199 µM; in the data set listed under Mus musculus [6], 0.006 µM; against Cytochrome P450 3A4, 13 µM. This molecule also registered an AUC 0-inf in data set [5] of 0.9 µM·h. This molecule also had a TMED50 in the data set with Mus musculus [7] of 5.1 mg/kg.

As to `CC(C)S(=O)(=O)n1c(N)nc2ccc(-c3[nH]c(-c4c(Cl)cccc4Cl)nc3-c3ccccc3)cc21.CS(=O)(=O)O`, the IC50 came out at 0.0153 µM in data set [4] and 0.0034 µM in the data set filed under Mus musculus [6]. In data set [5], this molecule had an AUC 0-inf of 17 µM·h. The TMED50 in the data set on Mus musculus [7] stood at 2.5 mg/kg. Further, the bioavailability in [9] was determined as 55%.

In the case of `CC(C)S(=O)(=O)n1c(N)nc2ccc(-c3[nH]c(C(C)(C)C)nc3-c3ccc(F)cc3)cc21.CS(=O)(=O)O.CS(=O)(=O)O`, the IC50 in [4] came out at 0.0159 µM; in the data set listed under Mus musculus [6], 0.0311 µM; at Cytochrome P450 3A4, 31.8 µM. The same molecule yielded an AUC 0-inf in data set [5] of 13.5 µM·h. In the data set with Mus musculus [7], the TMED50 came to 3.9 mg/kg.

As to `Cc1ccc(-n2nc(C(C)(C)C)cc2NC(=O)Nc2ccc(OCCN3CCOCC3)c3ccccc23)cc1` [DORAMAPIMOD], the inhibition in vivo at 3 mg/kg in the data set on Rattus norvegicus [1] worked out at 55%. In addition, the TMED50 in the data set with Rattus norvegicus [2] stood at 15 mg/kg; with Rattus norvegicus [3] it was 30 mg/kg.

In the case of `CC(C)CN1CCC(c2nc(-c3ccc4nc(N)n(S(=O)(=O)C(C)C)c4c3)c(-c3ccccc3)[nH]2)CC1`, the IC50 in data set [4] is 0.0055 µM; in the data set listed under Mus musculus [6] it was 0.0279 µM; on Cytochrome P450 3A4 it was 5.3 µM. The molecule further had a TMED50 in the data set on Mus musculus [7] of 7.3 mg/kg.

The values above are taken from ChEMBL document CHEMBL1143559, “Design of potent and selective 2-aminobenzimidazole-based p38alpha MAP kinase inhibitors with excellent in vivo efficacy” (J Med Chem, 2005).
